# Screening results (PubChem)
# Rows were chosen to be rich in hits. Some 2.6% of all compounds tested hit in one or more screens of this group.
# SR-BI DiI-HDL act: activators of SR-BI mediated HDL lipid uptake | CHO ldlA[mSR-BI] cells, DiI-HDL uptake fluorescence, 3 h; 100 = double the neutral-control signal | activation, % at 12.5 µM | 320,000 tested, 0.096% active | AID 504775;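 active means mean replicate activation of at least 60% and every replicate at or above 60%; inconclusive means mean or all-replicate condition met, but not both; inactive means mean below 60% and not all replicates reaching 60%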;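 further: 0% = median plate neutral-control signal and 100% = twice that signal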
#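 Material: SR-BI-overexpressing, LDLR-lacking CHO cells | Dosing: Single compound concentration, delivered by pin transfer | Probe or stimulus: Labelled HDL, 10 µg/mL | Signal: Bottom-read cell fluorescence after medium removal, ex 550/em 595 nm | Schedule: 3 h, 37 °C | Evaluation: HDL uptake via cellular fluorescence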
# XiGFP reactiv: activators of X-chromosome reactivation in mouse fibroblasts. 360,000 tested, 0.055% active. XiGFP mouse fibroblasts, % GFP-positive cells imaging, 3 d; cells co-treated with 5-aza-dC sensitizer; scaled so ellipticine positive control = 100%. activation, % at 7.58 µM;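 active means mean normalized replicate activation at least 10% and every replicate at or above 10%; inconclusive means only one of the two criteria met; inactive means mean below 10% and not all replicates reach 10%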;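 further: 0% = median of on-plate neutral control wells and 100% = ellipticine 6 µM median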
#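 Material: XiGFP fibroblasts, SV40-immortalized; Buffer or medium: DMEM containing 5-aza-dC; Compound dosing: single point; Times: 3 days compound exposure.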
# PvdQ acylase: P. aeruginosa PvdQ acylase inhibition; purified PvdQ acylase, fluorescence plate reader; inhibition, % at 10 µM; 340,000 tested, 0.063% active; in the data active means inhibition above about 30%, passing the limit was not always enough; inconclusive means no clear call, values can overlap the other calls;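 further: 0% = vehicle neutral wells and 100% = reference inhibitor wells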
# SR-BI DiI inh: inhibitors of mouse SR-BI mediated HDL lipid uptake; ldlA[mSR-BI] CHO cells, DiI-HDL uptake fluorescence, 3 h; inhibition, % at 12.5 µM; 320,000 tested, 0.96% active; AID 488896;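 active means mean replicate inhibition of at least 70% and a set share of replicates each scoring 70 or more; inconclusive means meets just one of the two criteria; inactive means fails both criteria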;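 further: 0% = median of neutral control wells and 100% = median of positive control wells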
# Target sequence (Q61009 whole entry, looked up): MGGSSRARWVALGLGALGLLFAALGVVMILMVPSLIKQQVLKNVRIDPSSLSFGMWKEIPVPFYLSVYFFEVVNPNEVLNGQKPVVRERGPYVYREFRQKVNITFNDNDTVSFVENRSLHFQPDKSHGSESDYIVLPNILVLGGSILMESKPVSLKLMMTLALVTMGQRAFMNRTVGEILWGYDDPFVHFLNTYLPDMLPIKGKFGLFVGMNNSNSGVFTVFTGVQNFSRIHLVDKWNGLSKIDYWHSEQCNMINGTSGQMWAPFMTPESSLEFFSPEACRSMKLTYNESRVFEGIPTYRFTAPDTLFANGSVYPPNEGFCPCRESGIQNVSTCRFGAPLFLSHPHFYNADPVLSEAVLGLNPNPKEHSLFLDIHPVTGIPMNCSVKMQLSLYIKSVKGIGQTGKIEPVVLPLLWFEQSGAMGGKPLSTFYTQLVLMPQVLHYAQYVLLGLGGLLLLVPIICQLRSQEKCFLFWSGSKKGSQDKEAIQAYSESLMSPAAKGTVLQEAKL
# Ecoli rRNA inh: inhibitors of bacterial rRNA selective over humanized ribosomes; AID 720706; 350,000 tested, 1.6% active; E. coli WT GFP vs humanized-ribosome RFP mutants, fluorescence, 24 h; stronger effect = lower value; DMSO median 0, no signal -100; GFP signal change (wild-type ribosome), % (concentration not given with the values);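 active means significant combined selectivity score with lowered wild-type GFP, culture density cut under 30%, mutant RFP and density less affected; inactive means any of these conditions unmet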
# dFosB act: activators of mouse delta FosB homodimer. purified delta FosB, TAMRA-CDK5 oligo fluorescence polarization; percent of positive-control signal above neutral wells. activation, % at 25 µM. 340,000 tested, 0.99% active;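 active means mean activation above about 17%, with every replicate also reaching it, limit read from the data, passing the limit was not always enough; inconclusive means only one of the two conditions met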
# The depositor's hits bear a star; ? = inconclusive; . = not tested or not shown.
SMILES,SR-BI DiI-HDL act,XiGFP reactiv,PvdQ acylase,SR-BI DiI inh,Ecoli rRNA inh,dFosB act
O=C1NC(c2cccc(Cl)c2)Oc2ccccc21 (stereo unspecified),15.0,0.0,4.5,-15.0,4.6,-1.0
O=S(=O)(Nc1nc2ccccc2nc1NCC1CCCO1)c1ccccc1 (stereo unspecified),.,0.1,7.9,.,-0.4,-3.6
Cc1ccc2[nH]c(O)c(N=NC(=O)CCc3ccccc3)c2c1Br,2.6,0.1,-11.1,-2.6,.,17.0*
Cc1ccnc(N/C=C(/NC(=O)c2ccccc2)C(=O)N/N=C\c2ccc(Cl)cc2)n1,.,0.0,-10.6,.,-5.0,18.5*
C[C@@H](NC(=O)[C@H]1[C@H](CO)[C@H]2Cn3c(cccc3=O)[C@H]2N1S(C)(=O)=O)c1ccccc1,.,0.2,.,.,-0.2,.
CO[C@@H]1CN(C)C(=O)c2ccc(NC(=O)c3cc(C)on3)cc2OC[C@@H](C)N(C(=O)C2CCC2)C[C@H]1C,.,0.1,.,.,-0.8,.
COC(=O)C(Cc1ccc(O)cc1)NC(=O)C12CC3CC(CC(C3)C1)C2 (stereo unspecified),13.2,0.1,-14.4,-13.2,8.2,-2.0
Nc1[nH]c(C(=O)c2ccccc2)c(-c2ccccc2Cl)c1C(=O)c1ccccc1,.,0.6,.,.,-27.4*,.
CC(Sc1nnc(-c2ccccc2F)n1C)C(=O)NC1CCCCC1 (stereo unspecified),14.9,0.0,30.3*,-14.9,11.9,-10.2
CC(=O)Nc1ccc(S(=O)(=O)NCc2ccc(C(=O)NCCN(C)Cc3ccccc3)cc2)cc1,.,0.0,.,.,4.8,.
Cc1ccc(C(C)C)c(OCc2ccc(C(=O)N/N=C/c3ccc(C(=O)O)cc3)cc2)c1,.,0.1,-1.8,.,2.7,-12.4
CCOC(=O)C1=C(c2ccccc2)OC(N)=C(C#N)C1c1cccs1 (stereo unspecified),5.3,.,-1.7,-5.3,.,-1.8
COC(=O)c1nnn(-c2nonc2N)c1CSc1nc2ccccc2s1,-2.3,.,-17.3,2.3,.,1.2
Cc1[nH]n(-c2ccccc2)c(=O)c1N=Nc1c(O)cc(S(=O)(=O)N(C)C)c2ccccc12,-136.1,-0.1,0.2,136.1*,8.6,-4.2
CS(=O)(=O)c1ncc(Cl)c(C(=O)Nc2ccc3ccccc3c2)n1,-92.9,0.4,-14.6,92.9*,-21.6,-8.0
CC(C)(C)c1cc(C(=O)N/N=C/c2ccccn2)n[nH]1,320.4*,0.1,-15.9,-320.4,6.6,-0.2
O=C(Nc1ccccc1)C1=C(N2CCOCC2)/C(=C/c2cccnc2)CC1,-35.8,.,-3.3,35.8,.,-5.2
C=CCNC(=S)N(C)[C@H]1C[C@H]2c3cc(-c4ccccc4C)ccc3CCN2C[C@H]1[C@H](C)O,.,0.0,.,.,-30.5*,.
CCOc1ccc2nc(N3CCCCCC3)sc2c1,3.3,.,0.5,-3.3,-31.9*,-7.2
O=S(=O)(c1ccccc1)N1CCN(Cc2ccccc2C(F)(F)F)CC1,3.8,.,0.6,-3.8,.,7.0
C[C@@H]1CN([C@@H](C)CO)C(=O)c2ccccc2-c2ccccc2CO[C@@H]1CN(C)C(=O)Nc1cccc(C(F)(F)F)c1,.,0.2,.,.,0.5,.
Cc1ccc(Nc2cc(C)c3c(O)cccc3n2)cc1C,-5.1,-0.2,-11.1,5.1,-54.7,38.5*
Cc1ccc(NC(=O)c2cc3ccccc3oc2=N)cc1,17.7,-0.1,-7.2,-17.6,-3.0,6.1
COc1cccc(C(=O)NC(=S)Nc2ccccc2N2CCCC2)c1,-85.0,0.1,-5.6,85.0*,.,-10.2
CCOC(=O)c1ccc(NC(=O)c2ccc(C)c(S(=O)(=O)N3CCOCC3)c2)cc1,-87.0,.,-11.2,87.0*,.,-7.7
SMILES,SR-BI DiI-HDL act,XiGFP reactiv,PvdQ acylase,SR-BI DiI inh,Ecoli rRNA inh,dFosB act
COc1cccc(CN2CC(C(=O)NCc3ncc(C)[nH]3)CCC2=O)c1 (stereo unspecified),34.2,0.0,-13.1,-34.2,18.2,-6.9
COc1ccc2nc(C)c3c(c2c1)OC(C(C)(Cl)Br)C3 (stereo unspecified),-71.3,-0.1,-2.1,71.3*,-17.6,-4.5
Cc1nc2ccc(C(=O)Nc3cccc([N+](=O)[O-])c3)cc2s1,-74.5,0.0,-25.9,74.5*,11.5,13.0
COc1ccc(CNCc2cccc(Cl)c2)cc1,21.5,0.2,43.0*,-21.5,7.4,1.2
Cc1sc2ncnc(N/N=C/c3cccc(O)c3)c2c1C,-24.3,0.0,11.7,24.2,.,0.4
Cn1cccc1-c1nc2ccc(NC(=O)c3ccco3)cc2[nH]1,-41.3,.,-6.7,41.3,.,-5.2
CCOc1cc(/C=C2\N=C(C)OC2=O)cc(Br)c1OCCc1ccccc1,-19.6,.,-0.5,19.6,-23.5*,-6.5
O=C(CSc1nc2ccc(Cl)cc2[nH]1)c1cccs1,.,0.1,-4.0,.,-24.6*,-10.3
CCCN(C)C[C@H]1OCCCC[C@@H](C)Oc2ccc(NC(=O)C3CCCCC3)cc2C(=O)N([C@@H](C)CO)C[C@H]1C,.,-0.1,.,.,0.4,.
O=C(NNC(=O)c1ccc2ccccc2c1O)NC1CCCCC1,.,0.0,4.7,90.0*,-13.6,0.3
O=C(Nc1cccc(C(=O)O)c1)/C(=C\c1ccc2c(c1)OCO2)NC(=O)c1ccccc1Br,.,0.1,.,.,3.4,.
C[C@H](CO)N1C[C@H](C)[C@@H](CN(C)Cc2ccc(C(=O)O)cc2)Oc2ccc(NS(=O)(=O)c3ccc(Cl)cc3)cc2C1=O,.,-0.4,.,.,-1.1,.
COC(=O)c1ccc(OC(=O)c2ccco2)cc1,13.7,.,80.7*,-13.7,.,-5.5
CN(C)S(=O)(=O)c1cccc(COC(=O)c2cccnc2Cl)c1,0.4,8.5,-16.8,-0.4,-1.2,-4.1
O=C(CCC(=O)c1cccs1)NCC(c1ccc(F)cc1)N1CCOCC1 (stereo unspecified),44.8,0.0,-7.9,-44.8,-1.6,-9.5
CC(C)C(=O)N1CCN(c2ccccc2NC(=O)COc2ccc(C3CCCCC3)cc2)CC1,-19.7,0.1,0.7,19.7,2.7,-4.7
O=C(N/N=C/c1c[nH]c2ccc(Br)cc12)C1CC1,.,0.0,13.6,.,-33.5*,-3.0
O=S(=O)(NN=Cc1ccc(O)cc1O)c1cc(Cl)c(Cl)cc1Cl,15.5,0.1,4.1,-15.5,-15.4*,-2.1
NC(=S)NN=C1c2ccccc2-c2c(F)c(F)c(F)c(F)c21,-22.6,1.3,-9.9,22.6,-11.9,-4.5
CC(C)Oc1ccc(C(=O)NC(=S)Nc2ccc(Cl)c(C(=O)O)c2)cc1,.,0.0,-14.1,.,-20.6*,-6.9
NC1=NC(c2cccc(O)c2)n2c(nc3ccccc32)N1 (stereo unspecified),40.4,.,-8.6,-40.4,.,0.2
CCOc1ccccc1CNC(=O)C1CCCN(c2nn3c(=O)cc(C)nc3s2)C1 (stereo unspecified),-5.9,0.0,-10.4,5.9,1.6,-1.3
O=C1CC(c2ccc(O)cc2)Oc2ccccc21 (stereo unspecified),-0.6,0.0,-5.3,0.6,-16.1,-5.1
CCCN1C(=O)c2cc(C(=O)Nc3ccc(OC)cc3OC)ccc2C1Nc1ccc(OC)cc1OC (stereo unspecified),-73.7,0.0,-10.8,73.7*,14.6,-2.4
CCC1(CC)NC(=O)N(CC(=O)OCn2nnc3ccccc3c2=O)C1=O,16.0,.,2.1,-16.0,.,6.2
